Results as given in ChEMBL document CHEMBL1152262, “New cyclic somatostatin analogues containing a pyrazinone ring: importance of Tyr for antiproliferative activity” (2008).
Where a SMILES comes first, the peptide text is derived from it. Bridges are numbered along the chain shown (N, C = ends). [ ]: non-standard residue; d: D form.

How the values were obtained:
Assay type in all cases: functional
A-431 [1] = experiment: Antiproliferative activity against human A431 cells at 50 uM by MTT assay
Procedure, shortened: (§1)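 MTT read-out of proliferation in A431 (human epithelial tumour) and SW480 (human colon carcinoma) cells, both described as expressing SSTRs. Each analogue was tested at […]. TT-232 and cycloheximide were run as positive controls.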

A-431 [2] = experiment: Antiproliferative activity against human A431 cells at 10 uM by MTT assay; procedure, shortened: as §1
SW480 [3] = experiment: Antiproliferative activity against human SW480 cells at 25 uM by MTT assay; procedure, shortened: as §1
A-431 [4] = experiment: Antiproliferative activity against human A431 cells at 25 uM by MTT assay; procedure, shortened: as §1
SW480 [5] = experiment: Antiproliferative activity against human SW480 cells at 50 uM by MTT assay; procedure, shortened: as §1
SW480 [6] = experiment: Antiproliferative activity against human SW480 cells at 10 uM by MTT assay; procedure, shortened: as §1

Structure (SMILES) | Activity (A-431 [1]) | Activity (A-431 [2]) | Activity (SW480 [3]) | Activity (A-431 [4]) | Activity (SW480 [5]) | Activity (SW480 [6])
Cc1nc2c(=O)[nH]c1CCCCNC(=O)[C@H](CCCCN)NC(=O)[C@@H](Cc1c[nH]c3ccccc13)NC(=O)[C@H](Cc1ccccc1)NC(=O)CC2 | 0% | 0% | 4% | 0% | 4% | 2%
Cc1cc(O)cc(C)c1C[C@@H]1NC(=O)CCc2nc(C)c([nH]c2=O)CCCCNC(=O)[C@H](CCCCN)NC(=O)[C@@H](Cc2c[nH]c3ccccc23)NC1=O | 0% | 0% | 11% | 0% | 7% | 2%
C[C@@H](O)[C@H](NC(=O)[C@@H]1CSSC[C@H](NC(=O)[C@H](N)Cc2ccccc2)C(=O)N[C@@H](Cc2ccc(O)cc2)C(=O)N[C@H](Cc2c[nH]c3ccccc23)C(=O)N[C@@H](CCCCN)C(=O)N1)C(N)=O [TT-232] (H-[dF]CY[dW]KCT-NH2; disulfide 2-6) | 80% | 50% | 47% | 60% | 88% | 13%
C[C@@H]1C[C@@H]([C@H](O)CC2CC(=O)NC(=O)C2)C(=O)[C@@H](C)C1 [CYCLOHEXIMIDE] | 80% | 40% | 85% | 70% | 92% | 68%
Cc1nc2c(=O)[nH]c1CCCCNC(=O)[C@H](CCCCN)NC(=O)[C@@H](Cc1c[nH]c3ccccc13)NC(=O)[C@H](Cc1ccc(O)cc1)NC(=O)CC2 | 58% | 28% | 31% | 42% | 35% | 35%
Cc1nc2c(=O)[nH]c1CCC(=O)N[C@@H](Cc1ccccc1)C(=O)N[C@H](Cc1c[nH]c3ccccc13)C(=O)N[C@@H](CCCCN)C(=O)NCCCC2 | 25% | 31% | 7% | 28% | 0% | 0%
Cc1nc2c(=O)[nH]c1CCC(=O)N[C@@H](Cc1ccc(O)cc1)C(=O)N[C@H](Cc1c[nH]c3ccccc13)C(=O)N[C@@H](CCCCN)C(=O)NCCCC2 | 56% | 19% | 23% | 36% | 7% | 24%
Cc1cc(O)cc(C)c1C[C@@H]1NC(=O)CCc2[nH]c(=O)c(nc2C)CCCCNC(=O)[C@H](CCCCN)NC(=O)[C@@H](Cc2c[nH]c3ccccc23)NC1=O | 0% | 0% | 16% | 0% | 14% | 8%
